CR mimetic SO = yeast age-related superoxide inhibition as caloric restriction mimetic. S. cerevisiae aged cells, superoxide DHE fluorescence; active compounds read low. superoxide response (% of plate mean), % at 10 µM. 0.18% of 330,000 active;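 active = superoxide response under a set limit, about three screen SD below normal, cut at about 65% in these data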;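 note: yeast aged for seven days with compound at 30 °C before DHE staining; 100% = average MFI of all compound-treated wells on the plate with controls excluded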
V-ATPase pHluor = yeast V-ATPase proton transport regulation by pHLuorin; S. cerevisiae, pHLuorin cytosolic pH fluorescence; AID 504577; response, % at 10 µM; 0.37% of 350,000 active; in the data active = response mostly above about 7.3%, no sharp cut-off; inactive = mostly below about 5.4%; note: actives read high
KLK7 zymogen act = activates the human kallikrein-7 zymogen; purified proKLK7, EDANS-DABCYL substrate fluorescence; 100% is mature enzyme control, 0% vehicle; AID 652039; P49862; 0.9% of 370,000 active; activation, % at 7 µM;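 active = activation above the mean of all tested compounds plus 3 SD, computed per campaign excluding outliers beyond control limits, cut at about 13% in these data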
Rce1 inhib = yeast Ras-converting enzyme inhibition; Q03530; yeast membranes, quenched prenylated peptide cleavage fluorescence; calls only; 0.27% of 290,000 active; AID 2563;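 active = fall in fluorescence gain of 50% or more versus controls, with final raw signal at or below 3038400; inconclusive = same 50% fall but final raw signal above 3038400; inactive = fall in fluorescence gain under 50%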;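 note: plate controls were neutral control wells for no effect and wells lacking membranes for full effect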
Target sequence (Q03530 whole entry, looked up): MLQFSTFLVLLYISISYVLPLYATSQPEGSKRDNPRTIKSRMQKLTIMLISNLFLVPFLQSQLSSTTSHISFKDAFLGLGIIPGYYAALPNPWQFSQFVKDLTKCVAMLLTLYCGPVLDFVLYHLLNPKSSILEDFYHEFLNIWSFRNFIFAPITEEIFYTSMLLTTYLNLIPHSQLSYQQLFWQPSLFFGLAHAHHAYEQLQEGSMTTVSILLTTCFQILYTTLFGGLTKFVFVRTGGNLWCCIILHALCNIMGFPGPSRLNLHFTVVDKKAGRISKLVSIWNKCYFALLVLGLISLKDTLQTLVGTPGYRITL
T cell modulator = modulates CD8 T cell binding to vesicles; 2C CD8+ T cell-vesicle binding, flow cytometry; active compounds read low; response (vesicle binding), % at 7 µM; 0.068% of 330,000 active; AID 2052;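 active = response, share of CD8 T cells binding vesicles, and their 90th percentile fluorescence all below set limits, cut at about 80% in these data, passing the limit was not always enough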;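 note: values below 100% mean blocked vesicle binding to the CD8+ T cells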
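Read-out – percent CD8+ FL2 mean versus row control · System – murine 2C transgenic CD8+ T lymphocytes · Times – 1.5 h cell–vesicle binding at 37 °C, then 20 min icy labelling · Control set – naked vesicles low, QL9 vesicles with vehicle high · Detection – cytometric PE anti-B7-1 and Alexa647 anti-CD8 signals after 1% paraformaldehyde fixation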
beta cell repl = inducers of beta-cell replication in MIN6 cells; AID 2380; proliferation, % at 10 µM; 0.29% of 330,000 active; MIN6 cells proliferation, ATPlite luminescence, 48 h; cells starved in 0.2% serum; 100% = growth in 10% serum;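 active = compounds whose signal lies at least 3.5 SD above the mean of all wells on their plate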;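 note: 0% = DMSO-treated cells in low-serum medium and 100% = 10% serum control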
KLK7 act conf = confirmation of human kallikrein-7 zymogen activators. shares compounds with KLK7 zymogen act. purified proKLK7, EDANS-DABCYL substrate fluorescence; scaled: vehicle 0, mature enzyme 100. activation, % at 7 µM. 68% of 3,200 active;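 active = activation, as change over the incubation, above the mean of all tested compounds plus 3 SD, cut at about 13% in these data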
EDANS-DABCYL int = optically interferes with EDANS-DABCYL signal, flagging KLK7 hits; activation, % at 7 µM; shares compounds with KLK7 zymogen act; EDANS-DABCYL substrate fluorescence interference, no enzyme, 4 h; solvent 0%, active enzyme control 100%; 80% of 3,200 active;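 active = activation above the all-compound mean plus 3 SD, ignoring values outside control-based bounds, cut at about 4.8% in these data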;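 note: value is the 4 h activation minus the activation read at time zero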
K7 EDANS ctr = optically interferes with EDANS-DABCYL fluorescence, kallikrein-7 activator counter-screen. AID 720493. 20% of 250 active. EC50, µM. EDANS-DABCYL peptide fluorescence interference, no enzyme. shares compounds with KLK7 zymogen act;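 active = compounds that raise the fluorescence signal in this interference counterscreen, with EC50 at or below 10 µM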;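 note: intact quenched peptide substrate alone read at 355 nm excitation and 520 nm emission; signal is fluorescence gain from T0 to T4 after four hours at room temperature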
Active calls of the source: *; i = inactive; ? = inconclusive; nt = no result given; + = active, no number. This is a sample that favours compounds with a hit; in the whole collection about 1.9% have one here.

SMILES	CR mimetic SO	V-ATPase pHluor	KLK7 zymogen act	Rce1 inhib	T cell modulator	beta cell repl	KLK7 act conf	EDANS-DABCYL int	others
O=C(NCc1ccccc1)c1cc2ccc(O)cc2oc1=O	97	-1	58*	?	204	-3	69*	71*
CCOC(=O)C1=C(CSc2nc3c(cc2C#N)CCC3)OC(N)=C(C#N)C1c1ccccc1 (stereo unspecified)	97	3	5	nt	nt	-5	nt	nt
CCOC(=O)COc1ccc2c(c1)C(=O)CC1(CCCCC1)O2	111	1	24*	i	445	-3	14*	10*	K7 EDANS ctr=>69
CN(C)C(CNC(=O)c1cc(-c2ccco2)nc2ccccc12)c1ccccc1 (stereo unspecified)	95	3	31*	nt	252	0	1	1
CC1CN(c2cc(=O)n(-c3ccc(Cl)cc3)c(=O)[nH]2)CC(C)O1 (stereo unspecified)	nt	1	1	nt	nt	nt	nt	nt
CCN(CC)C(=O)[C@H]1C[C@H](CC(=O)NCC23CC4CC(CC(C4)C2)C3)C(=O)N2CCc3c([nH]c4cc(-c5ccco5)ccc34)[C@]12C	86	1	-7	nt	nt	nt	nt	nt
CS(=O)(=O)Oc1ccc2c(c1)O/C(=C\c1cccnc1)C2=O	109	-1	16*	nt	145	1	15*	15*
CCc1nn(C(CC)C(=O)NCc2cccc(OC)c2)c(=O)c2cc3occc3n12 (stereo unspecified)	94	3	0	i	386	8	nt	nt
CCC(=O)N(C)C[C@@H]1[C@H](c2ccc(C3=CCCCC3)cc2)[C@H](CO)N1C(=O)CC	nt	nt	1	nt	nt	nt	nt	nt
Cc1ccccc1NC(=O)Cc1nc(COC(=O)c2cc(Cl)ccc2O)cs1	116	4	1	i	240	-5	nt	nt
CCCCn1c(N)c(N(Cc2ccccc2OC)C(=O)C(C)Oc2ccc(Br)cc2)c(=O)[nH]c1=O (stereo unspecified)	nt	1	0	nt	nt	nt	nt	nt
CCC(=O)c1cc2c(C)cc(=O)oc2c(C)c1OC	101	-3	0	i	369	1	nt	nt
CN1CCN(Cc2c(O)ccc3c(=O)c(Oc4ccccc4Cl)c(C(F)(F)F)oc23)CC1	102	0	4	i	412	4	nt	nt
Cc1ccc(S(=O)(=O)c2cc3ccc(O)cc3oc2=O)cc1C	91	-3	44*	i	486	-1	62*	68*
COc1ccccc1C(=O)Oc1ccc2c(c1)O/C(=C\c1ccncc1)C2=O	102	0	15*	i	316	-3	36*	38*
CCCCCCCCN1C(=O)[C@H](CC(=O)N2CCSCC2)C[C@@]2(C(=O)OC)CC(C)(C)CC=C12	nt	nt	1	nt	nt	nt	nt	nt
Cc1ccc(C(=O)N/N=C/C2=Cc3ccccc3OC2C)cc1 (stereo unspecified)	74	-3	-8	i	691	-1	nt	nt
CCOc1ccc2c(c1)/C(=C(\C(Cl)=C(Cl)Cl)[N+](=O)[O-])N2	124	1	18*	i	631	-2	53*	61*
Cc1ccc(C(=O)N2CCCC(N3CCN(c4ccccc4C)CC3)C2)c(=O)[nH]1 (stereo unspecified)	67	1	0	i	217	-3	nt	nt
Cc1cc(=O)oc2c(CN3CCCCC3)c(O)ccc12	nt	0	118*	nt	nt	nt	71*	73*
COc1cc2c(C#N)c(N3CCN(C)CC3)nc(N)c2c(N)n1	102	-3	65*	i	167	-1	48*	61*

High-throughput results (PubChem)
